Reference: paper PMC10870114 (Clinical Cancer Research, 2023)

Legend:
[1] = test system: patients with locally advanced head and neck cancer; conditions: NCT02516813; cited from earlier work
[2] = Plasma pharmacokinetics on fraction day; assay type: in vivo, human
[3] = test system: patients with locally advanced rectal cancer; test: Dose-limiting toxicities; assay type: in vivo, human
[4] = test system: patients with locally advanced rectal cancer; test: Late toxicities and deaths after the on-treatment period; assay type: in vivo, human
[5] = test system: locally advanced rectal cancer; test: Disease-free survival, recurrence and progression events; assay type: in vivo, human
In short: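 They also received capecitabine 825 mg/m2 twice daily and RT 50–50.4 Gy in 25 or 28 fractions, 5 days/week, for 5–5.5 weeks. DFS was estimated by Kaplan–Meier with two-sided 95% CI.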

[6] = Overall, peposertib 50-250 mg + RT + capecitabine, n = 19

COc1ccc([C@@H](O)c2cc(-c3ncnc4cc(N5CCOCC5)ccc34)c(F)cc2Cl)nn1 [Peposertib]
Safety of combination with RT and full doses of cisplatin [1]: could not be safely combined | Dose proportionality of exposure ([2]; across all dose levels after single and multiple dosing): dose proportional | half-life ([2]; human, plasma, oral, Mean terminal half-life, all dosing groups, independent of the dose level): 5 to 6 h | Accumulation after multiple once-daily dosing ([2]; in vivo): No relevant peposertib accumulation | DLT reported overall ([3]; all dose cohorts): five | Peposertib dose considered tolerable in combination with RT and capecitabine ([3]; based on the totality of safety data): ≤ 150 mg once daily | Dose-limiting toxicities, patients with DLT of evaluable patients ([3]; peposertib 100 mg once daily + CRT, radiation skin injury and enterocolitis): one out of five | Dose-limiting toxicities, patients with DLT of evaluable patients ([3]; peposertib 250 mg once daily + CRT, two enterocolitis and one proctitis): three out of six | MTD and RP2D ([3]; peposertib + capecitabine-based CRT, study enrollment prematurely discontinued): not declared | Dose dependence of late toxicities ([4]; across the peposertib dose range): no discernible indication of a dose-dependent effect | Late toxicities: anemia ([4]; all cohorts): 3 n | Patients with late toxicities ([4]; all cohorts, 18 patients, data cutoff March 22, 2022): 94.7% | Grade ≥3 late toxicities ([4]; all cohorts, at data cutoff): 11 patients | Late toxicities: proctitis ([4]; all cohorts, n = 3): 15.8% | Late toxicities: gastrointestinal disorders ([4]; all cohorts, n = 12): 63.2% | Patients who died during the study ([4]; all considered unrelated to study treatment, not treatment-emergent): Three | Disease-free survival time: Median [5, 6]: 21.2 mo | Disease-free survival time: Minimum [5, 6]: 0 mo | Disease-free survival time: Number of events (PD, deaths) [5, 6]: 5 (26.3) n (%) | Disease-free survival time: maximum [5, 6]: 23.5 mo | Disease-free survival rate at 18 months ([5]; all cohorts, Kaplan-Meier estimate, 95% CI, 25.9–87.9): 65.9% | Median DFS ([5]; all cohorts, 95% CI, 18.0–not done): 21.2 months | Locoregional recurrence within the study period ([5]; nine patients who underwent surgery, follow-up of up to 2 years): none | Progression events at data cutoff ([5]; three deaths, two progressive disease events): five
